# Hits are enriched below; roughly 3.6% of the tested compounds scored in any of these assays.
# VIM-2 inh: blocks Pseudomonas aeruginosa VIM-2 metallo-beta-lactamase | inhibition, % at 5.6 µM | purified VIM-2, nitrocefin hydrolysis, epi-absorbance fluorescence | 0.89% of 290,000 active;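 active means inhibition above the mean of all tested compounds plus 3 SD, cutoff set per screening run, cut at about 7.5% in these data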;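 further: red hydrolysis product quenches plate fluorescence so inhibitors raise well fluorescence; 0% = enzyme with DMSO and 100% = DMSO without enzyme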
# IMP-1 inh: inhibitors of Pseudomonas aeruginosa IMP-1 metallo-beta-lactamase | AID 1556 | purified IMP-1, nitrocefin hydrolysis, epi-absorbance fluorescence | 0.45% of 290,000 active | inhibition, % at 5.6 µM;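 active means inhibition above the mean plus 3 SD of all compounds in the same screening run, cut at about 4.5% in these data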;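 further: 0% = IMP-1 with DMSO and 100% = DMSO wells lacking enzyme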
#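 assay system = purified recombinant IMP-1 metallo-beta-lactamase enzyme | schedule = 15 min preincubation plus 25 min reaction at 25 °C | signal = Epi-absorbance fluorescence, 480 nm excitation, 530 nm emission | read-out basis = percent inhibition from optical density relative to buffer-blank wells | controls = IMP-1 with DMSO as 0%, enzyme-free DMSO as 100%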
# PAFAH1B2 FP inh: PAFAH1B2 (human) inhibition. recombinant PAFAH1B2, FP-rhodamine activity probe, fluorescence polarization. inhibition, % at 3.39 µM. 1.2% of 340,000 active. AID 492953;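 active means inhibition above the mean of all tested compounds plus 3 SD, cut at about 24% in these data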;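 further: 0% = enzyme with DMSO and 100% = wells lacking PAFAH1B2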
# pPAFAH FP inh: inhibitors of human plasma PAF acetylhydrolase (pPAFAH); inhibition, % at 3.39 µM; Q13093; 1.5% of 330,000 active; recombinant pPAFAH, FP-rhodamine probe fluorescence polarization;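 active means inhibition above the mean inhibition across the screen plus 3 SD, cut at about 25% in these data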;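 further: inhibitors block binding of the rhodamine activity-based probe so polarization drops; 0% = enzyme with DMSO and 100% = wells lacking pPAFAH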
# Target sequence (Q13093 whole entry, looked up): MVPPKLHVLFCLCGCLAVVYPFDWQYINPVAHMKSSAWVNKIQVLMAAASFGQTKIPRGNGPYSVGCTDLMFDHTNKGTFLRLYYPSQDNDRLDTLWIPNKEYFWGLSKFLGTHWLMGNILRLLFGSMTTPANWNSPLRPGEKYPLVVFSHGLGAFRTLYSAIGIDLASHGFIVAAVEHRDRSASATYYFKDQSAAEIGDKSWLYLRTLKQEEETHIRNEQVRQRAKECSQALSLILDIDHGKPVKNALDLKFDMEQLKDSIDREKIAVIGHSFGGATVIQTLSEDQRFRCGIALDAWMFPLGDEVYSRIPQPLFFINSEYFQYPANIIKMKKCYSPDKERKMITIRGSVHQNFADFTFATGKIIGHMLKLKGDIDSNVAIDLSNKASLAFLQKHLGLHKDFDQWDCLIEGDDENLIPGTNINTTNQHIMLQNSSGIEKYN
# PAFAH2 inh: inhibitors of human PAFAH2; recombinant PAFAH2, FP-rhodamine activity probe, fluorescence polarization; 0.99% of 340,000 active; Q99487; inhibition, % at 3.39 µM; AID 492956;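 active means inhibition above the mean over all tested compounds plus 3 SD, cut at about 30% in these data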;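 further: inhibitors block probe labeling of enzyme so polarization drops; 0% = enzyme with DMSO and 100% = wells lacking PAFAH2 protein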
# PAFAH1B3 FP inh: blocks human PAF acetylhydrolase 1B catalytic subunit 3; AID 492972; 0.28% of 340,000 active; inhibition, % at 3.39 µM; Q15102; recombinant PAFAH1B3, FP-rhodamine probe, fluorescence polarization;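 active means inhibition above the screen-wide average of all tested compounds plus 3 SD, cut at about 25% in these data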;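 further: 0% = enzyme with DMSO only and 100% = wells lacking PAFAH1B3 protein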
# Target sequence (Q15102 whole entry, looked up): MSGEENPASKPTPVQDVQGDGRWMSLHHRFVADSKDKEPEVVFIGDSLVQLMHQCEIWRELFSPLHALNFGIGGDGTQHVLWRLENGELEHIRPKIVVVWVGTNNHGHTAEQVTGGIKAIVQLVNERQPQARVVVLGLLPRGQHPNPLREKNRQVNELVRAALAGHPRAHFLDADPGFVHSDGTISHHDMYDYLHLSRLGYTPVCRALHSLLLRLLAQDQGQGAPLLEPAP
# PAFAH2 confirm: PAFAH2 (human) inhibition, confirmed; shares compounds with PAFAH2 inh; recombinant PAFAH2, FP-rhodamine activity probe, fluorescence polarization; inhibition, % at 3.39 µM; 65% of 2,300 active;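 active means mean inhibition over three repeats above a set limit taken from the earlier primary screen, cut at about 30% in these data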;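 further: inhibitor blocks binding of rhodamine activity probe so polarization falls; 0% = enzyme with DMSO and 100% = wells lacking PAFAH2 protein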
# * hit, by the source's call; x = no result given.
SMILES,VIM-2 inh,IMP-1 inh,PAFAH1B2 FP inh,pPAFAH FP inh,PAFAH2 inh,PAFAH1B3 FP inh,PAFAH2 confirm
CCC(CO)Oc1cc(NC(=O)Cc2ccccc2F)c2ncn(C(C)C)c2c1 (configuration not stated),x,x,6.3,18.7,40.4*,8.5,20.1
Cc1c(Cl)cnc(NC(=O)COC(=O)c2ccc3c(c2)OCO3)c1Cl,-1.5,-3.3,2.7,8.4,50.3*,8.3,29.8*
Cc1ccccc1-c1nnc2c3ccccc3c(C)nn12,-0.1,-2.4,4.0,1.6,-3.5,11.0,x
COc1ccc(/C=C/C(=O)OCC(=O)NCc2ccco2)cc1OC,-1.0,-3.0,-0.5,4.8,48.8*,6.9,38.5*
Cc1ccc2c(c1)c1nc3ccccc3nc1n2CCN1CCOCC1,2.2,-3.5,1.1,1.5,1.4,5.8,x
O=C(CSc1nnc(CNC(=O)c2ccccc2F)o1)NCCc1ccccc1,-3.7,-4.2,3.5,-3.9,53.8*,5.9,2.1
Cc1ccc(/C=C2/SC(=S)N(CCCC(=O)Nc3cc([N+](=O)[O-])ccc3O)C2=O)cc1,-1.9,-2.4,4.1,7.6,32.4*,8.9,15.7
Cc1cccc(NC(=O)NNC(=O)c2ccccn2)c1,x,x,1.5,6.0,7.0,5.4,x
CCC1(c2ccc(F)cc2)NC(=O)N(CC(=O)NC2CCCCCC2)C1=O (configuration not stated),x,x,17.0,-0.9,-0.9,7.3,x
O=C(O)c1cccc(N2C(=O)c3cccc4cccc(c34)C2=O)c1,-1.4,-3.6,6.7,x,2.2,7.6,x
CCN1CCN(c2nc3ccccc3n3cnnc23)CC1,0.7,-1.4,5.0,-4.5,-1.4,5.5,x
COC(=O)c1cc(S(=O)(=O)NCC2CCN(CCc3ccc(OC)cc3)CC2)c[nH]1,0.7,-0.5,3.7,5.9,2.4,3.9,x
CCOc1cccc(NC(=O)CSc2sc3c(O)cc(=O)[nH]c3c2C#N)c1,-2.1,-2.0,0.8,15.5,-0.9,8.6,x
CCOc1cc(/C=C/C(=O)OCC(=O)NCc2ccco2)cc(Cl)c1OC,x,x,2.0,3.9,15.1,0.1,x
Cn1nnnc1SCC1=C(C(=O)O)N2C(=O)C(NC(=O)C3CC3c3ccccc3)C2SC1 (configuration not stated),-0.7,-3.1,6.7,0.9,44.2*,-2.6,6.3
Cc1cccc(N2CCN(Cc3cn(C)nc3-c3ccccc3F)CC2)n1,-2.1,-2.3,1.5,-0.4,-3.7,3.7,x
CC(=O)c1c(C)[nH]c(C(=O)OCC(=O)Nc2ccc(Cl)cc2[N+](=O)[O-])c1C,-2.5,-3.6,5.7,4.4,48.3*,-0.6,32.3*
CCOC(=O)CNS(=O)(=O)c1cc(-c2n[nH]c(=O)c3ccccc23)ccc1C,2.1,-0.6,4.2,x,9.1,7.6,x
O=C(Nc1ncc(S(=O)(=O)c2ccc([N+](=O)[O-])cc2)s1)c1cccc2ccccc12,-0.5,-2.0,-3.5,6.7,0.7,1.0,x
O=C(COC(=O)c1cccs1)Nc1cccc(S(=O)(=O)N2CCCCC2)c1,x,x,-6.3,7.3,68.8*,18.5,63.5*
Cc1cccc(C)c1N1CCN(C(=O)N2CCOCC2)CC1,-3.0,-1.7,0.8,2.3,43.7*,1.5,44.0*
COc1ccc(CN2CCC(C(=O)c3ccc(Cl)cc3)CC2)cc1,-2.6,1.1,-0.1,1.1,-10.6,4.8,x
CCCc1c(C(=O)NNc2ccc(C)cc2)cnn1-c1ccccc1,0.3,-0.4,4.0,4.2,33.1*,-1.1,13.9
COc1ccc(C2=Nn3c(nnc3-c3cccnc3)SC2)cc1OC,x,x,1.5,4.4,6.1,3.3,x
CCOC(=O)C1CCN(C(=O)c2ccc(OCC)c(OCC)c2)CC1,-4.6,-5.5,1.1,1.9,3.6,2.1,x
SMILES,VIM-2 inh,IMP-1 inh,PAFAH1B2 FP inh,pPAFAH FP inh,PAFAH2 inh,PAFAH1B3 FP inh,PAFAH2 confirm
COc1ccc(C(=O)O/N=C2\CCS(=O)(=O)c3sccc32)cc1,-4.2,-3.0,2.0,9.4,89.1*,10.1,83.4*
C=CCSC1=N/C(=C\c2cc(OC)c3c(c2)OCO3)C(=O)S1,-0.4,-3.5,-1.4,4.4,42.3*,6.9,43.1*
O=C(COC(=O)c1cccs1)Nc1ccccc1,-1.0,-2.3,-5.0,8.1,76.7*,3.5,77.5*
COc1cccc(/C=C/C(=O)OCC(=O)c2ccc(C)c(C)c2)c1OC,x,x,0.6,6.6,20.9,0.1,x
COc1cc(C(=O)OCC(=O)Nc2ccc(C(C)=O)cc2)ccc1OCC(=O)N1CCOCC1,-2.3,-3.6,7.2,0.7,60.9*,6.4,58.1*
O=c1[nH]c(SCc2nc3ccccc3c(=O)n2-c2ccccc2)nc2ccccc12,1.6,0.7,8.9,-3.7,-4.4,3.6,x
CC(=O)Nc1ccc(C(=O)OCC(=O)NC2CCCCCCC2)cc1,-3.4,-2.3,8.2,-10.1,79.0*,16.1,74.7*
O=C(COC(=O)CSc1ccc([N+](=O)[O-])cc1)NCCc1ccccc1,x,x,18.2,5.9,1.8,4.8,x
O=C(COC(=O)C1CC2CCCC(C1)C2=O)Nc1ccccc1 (configuration not stated),x,x,0.6,1.9,63.6*,11.0,59.7*
C[C@]12C(=O)N(c3ccc(Cl)cc3)C(=O)N1[C@@H]1c3ccccc3OC[C@@H]1[C@H]2c1ccccc1,x,x,2.8,2.0,-14.9,-6.1,x
NC(=O)Nc1ccc(C(=O)OCC(=O)Nc2cccc(S(=O)(=O)NC3=NCCCCC3)c2)cc1,-0.8,-0.9,2.6,2.7,61.4*,8.4,64.8*
Nc1nnc(CC(=O)N/N=C/c2ccc(-c3ccc(Cl)cc3Cl)o2)s1,-4.0,-1.1,-0.7,15.3,49.7*,-12.7,31.3*
CCCCN(C(=O)c1cc(=O)[nH]c2ccccc12)c1c(N)n(CCCC)c(=O)[nH]c1=O,-0.1,-1.4,-0.8,-2.2,-0.7,10.8,x
COc1ccc2c(c1)[C@H]1[C@H](CO2)[C@H](c2ccccc2)[C@]2(C)C(=O)N(CC3CCCO3)CC(=O)N12 (some centres not stated),x,x,0.1,4.7,-3.6,4.6,x
CCOC(=O)c1sc(N2C(=O)C(O)=C(C(=O)c3ccco3)C2c2cccc([N+](=O)[O-])c2)nc1C (configuration not stated),-3.3,0.9,-2.5,11.6,41.8*,6.2,30.1*
COc1ccc(C(=O)OCn2nnc3ccccc3c2=O)cc1OC,-1.1,-3.2,-5.2,2.9,36.4*,4.8,45.9*
O=C(OCc1nc2ccccc2c(=O)[nH]1)c1cccs1,-3.1,-4.5,-5.5,1.8,42.0*,1.2,29.2

# From PubChem
